Experimental data: ChEMBL document CHEMBL2385057 (Bioorg Med Chem Lett, 2013)
pIC50: −log10 of the molar value.

Tests used:
[1] = Half life in human liver microsomes; type: ADME, Microsome
[2] = biological target: cGMP-dependent 3',5'-cyclic phosphodiesterase (Homo sapiens, UniProt O00408); assay: Inhibition of PDE2 catalytic domain (unknown origin)
[3] = biological target: 3',5'-cyclic-AMP phosphodiesterase 4B (Homo sapiens, UniProt Q07343); assay: Inhibition of PDE4B catalytic domain (unknown origin)
Method in brief: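 Each IC50 is the mean of at least two independent determinations. Each curve had 10 half-log dilutions, centred near the 50% inhibition level, with each point run in duplicate.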

[4] = Oral bioavailability in Sprague-Dawley rat at 10 mg/kg; type: ADME, organism-based; conditions: in vivo
Method in brief: (§1)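 Male Sprague–Dawley rats, two animals per route. Dosing was either intravenous at 1 mg/kg or oral at 10 mg/kg. Pharmacokinetic parameters were derived from these dosings.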

[5] = Tmax in Sprague-Dawley rat at 10 mg/kg, po; type: ADME, organism-based; set-up: dose 10 mg/kg, route oral; conditions: in vivo; method in brief: as §1
[6] = AUC in Sprague-Dawley rat at 10 mg/kg, po; type: ADME, organism-based; set-up: dose 10 mg/kg, route oral; conditions: plasma; method in brief: as §1
[7] = Volume of distribution at steady state in Sprague-Dawley rat at 1 mg/kg, iv and 10 mg/kg, po; type: ADME, organism-based; conditions: in vivo, read-out: Vdss; method in brief: as §1
[8] = Clearance in Sprague-Dawley rat at 1 mg/kg, iv and 10 mg/kg, po; type: ADME, organism-based; conditions: in vivo; method in brief: as §1
[9] = Half life in Sprague-Dawley rat at 1 mg/kg, iv; type: ADME, organism-based; set-up: dose 1 mg/kg, route intravenous; conditions: in vivo; method in brief: as §1
[10] = Fraction unbound in brain of medial meniscal transection rat osteoarthritis pain model at 10 mg/kg, sc administered on day 28 post medial meniscal transection surgery measured at 1 hr to 3 hrs; type: ADME, organism-based; set-up: dose 10 mg/kg, route subcutaneous
[11] = system: Brain; assay: Total drug level in brain of medial meniscal transection rat osteoarthritis pain model at 10 mg/kg, sc administered on day 28 post medial meniscal transection surgery measured at 1 hr to 3 hrs; type: ADME, organism-based; set-up: dose 10 mg/kg, route subcutaneous; conditions: read-out: Drug uptake, in vivo
[12] = Fraction unbound in plasma of medial meniscal transection rat osteoarthritis pain model at 10 mg/kg, sc administered on day 28 post medial meniscal transection surgery measured at 1 hr to 3 hrs; type: ADME, organism-based; set-up: dose 10 mg/kg, route subcutaneous
[13] = Plasma concentration in medial meniscal transection rat osteoarthritis pain model at 10 mg/kg, sc administered on day 28 post medial meniscal transection surgery measured at 1 hr; type: ADME, organism-based; set-up: dose 10 mg/kg, route subcutaneous
Method in brief: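 Plasma was sampled 1 h after a single subcutaneous 10 mg/kg dose in the rat osteoarthritis pain model. Free concentration was derived using the rat plasma free fraction.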

[14] = Half life in rat liver microsomes; type: ADME, Microsome
[15] = system: Rattus norvegicus; assay: Analgesic activity in medial meniscal transection rat osteoarthritis pain model assessed as inhibition of change in hind paw weight distribution at 10 mg/kg, sc administered on day 28 post medial meniscal transection surgery measured after 1 hr relative to vehicle-treated control; type: functional; conditions: route subcutaneous
Method in brief: (§2)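 The rats were assessed for hind paw weight distribution. On day 28 after surgery they received a single subcutaneous dose of compound or vehicle and were reassessed 1 and 3 h post dose. N = 6 rats per group, data as mean ± SEM. Significance was tested by one-way ANOVA with Dunnett's test against vehicle at the same time point, P < 0.05.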

[16] = system: Rattus norvegicus; assay: Analgesic activity in medial meniscal transection rat osteoarthritis pain model assessed as inhibition of change in hind paw weight distribution at 10 mg/kg, po administered on day 28 post medial meniscal transection surgery measured after 1 hr relative to vehicle-treated control; type: functional
[17] = system: Rattus norvegicus; assay: Analgesic activity in medial meniscal transection rat osteoarthritis pain model assessed as inhibition of change in hind paw weight distribution at 10 mg/kg, po administered on day 28 post medial meniscal transection surgery measured after 3 hrs relative to vehicle-treated control; type: functional
[18] = system: Rattus norvegicus; assay: Analgesic activity in medial meniscal transection rat osteoarthritis pain model assessed as inhibition of change in hind paw weight distribution at 10 mg/kg, sc administered on day 28 post medial meniscal transection surgery measured after 3 hrs relative to vehicle-treated control; type: functional; conditions: route subcutaneous; method in brief: as §2

Sequence of 3',5'-cyclic-AMP phosphodiesterase 4B (Q07343 whole entry, the tested form may be a part): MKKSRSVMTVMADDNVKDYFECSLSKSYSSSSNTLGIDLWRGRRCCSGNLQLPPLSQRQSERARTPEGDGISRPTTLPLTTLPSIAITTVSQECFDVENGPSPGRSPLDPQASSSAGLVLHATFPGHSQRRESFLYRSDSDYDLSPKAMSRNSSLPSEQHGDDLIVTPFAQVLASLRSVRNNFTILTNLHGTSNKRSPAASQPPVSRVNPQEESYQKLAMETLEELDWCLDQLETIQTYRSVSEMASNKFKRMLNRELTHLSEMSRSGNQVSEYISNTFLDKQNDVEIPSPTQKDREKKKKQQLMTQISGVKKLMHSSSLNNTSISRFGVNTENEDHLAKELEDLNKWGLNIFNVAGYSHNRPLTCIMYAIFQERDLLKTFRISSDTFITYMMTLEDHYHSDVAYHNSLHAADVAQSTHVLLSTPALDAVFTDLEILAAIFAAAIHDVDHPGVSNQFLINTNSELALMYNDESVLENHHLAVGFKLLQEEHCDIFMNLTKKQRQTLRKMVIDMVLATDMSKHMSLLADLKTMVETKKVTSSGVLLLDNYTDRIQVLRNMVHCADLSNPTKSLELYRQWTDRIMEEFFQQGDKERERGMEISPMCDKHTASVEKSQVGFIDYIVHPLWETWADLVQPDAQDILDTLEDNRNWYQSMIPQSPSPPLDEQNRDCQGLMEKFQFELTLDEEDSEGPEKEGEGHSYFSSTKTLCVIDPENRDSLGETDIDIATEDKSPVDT
Sequence of cGMP-dependent 3',5'-cyclic phosphodiesterase (O00408 whole entry, the tested form may be a part): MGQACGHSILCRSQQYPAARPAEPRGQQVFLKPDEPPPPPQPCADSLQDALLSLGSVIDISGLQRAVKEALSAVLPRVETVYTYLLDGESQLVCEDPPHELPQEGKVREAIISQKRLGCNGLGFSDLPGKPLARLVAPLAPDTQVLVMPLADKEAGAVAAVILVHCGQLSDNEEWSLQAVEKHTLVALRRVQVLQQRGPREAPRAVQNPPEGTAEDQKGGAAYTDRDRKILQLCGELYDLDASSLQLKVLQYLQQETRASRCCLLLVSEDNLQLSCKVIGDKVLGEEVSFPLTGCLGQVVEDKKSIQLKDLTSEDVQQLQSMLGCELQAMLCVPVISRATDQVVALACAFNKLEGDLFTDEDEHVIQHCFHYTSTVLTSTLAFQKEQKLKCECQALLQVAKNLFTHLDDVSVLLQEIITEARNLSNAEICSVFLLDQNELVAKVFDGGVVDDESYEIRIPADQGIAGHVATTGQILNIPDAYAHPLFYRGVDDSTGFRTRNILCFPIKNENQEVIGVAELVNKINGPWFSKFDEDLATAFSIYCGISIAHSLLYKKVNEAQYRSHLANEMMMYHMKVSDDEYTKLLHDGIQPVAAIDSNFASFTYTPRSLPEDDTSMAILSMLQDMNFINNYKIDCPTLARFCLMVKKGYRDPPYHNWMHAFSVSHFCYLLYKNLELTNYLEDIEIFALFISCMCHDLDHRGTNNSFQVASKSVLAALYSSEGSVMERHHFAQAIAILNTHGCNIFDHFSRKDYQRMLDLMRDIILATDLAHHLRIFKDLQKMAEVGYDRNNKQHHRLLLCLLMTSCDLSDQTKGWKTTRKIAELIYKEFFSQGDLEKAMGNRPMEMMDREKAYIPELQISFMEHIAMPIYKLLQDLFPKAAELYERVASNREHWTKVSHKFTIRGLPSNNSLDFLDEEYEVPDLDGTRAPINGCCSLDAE

Compound	half-life [1] [min]	pIC50 [2]	pIC50 [3]	also measured
COc1ccc(-c2cc(C3=Nc4c(C(C)(C)C)nn(CCO)c4C(=O)NC3)ccc2OC)c(OC)c1	43	8.47	6.13	
CCC(CC)c1nn(CCO)c2c1N=C(c1ccc(-n3ccnc3C)cc1)CNC2=O				bioavailability [4]: 75%; Tmax [5]: 135 min; AUC [6]: 1660 ng·h/mL; Vd [7]: 1.1 L/kg; clearance [8]: 70 mL/min/kg; half-life [9]: 31.8 min
CCC(C)(C)c1nn(CCO)c2c1N=C(c1ccc(-n3ccnc3C)cc1)CNC2=O	6.9			
COc1ccc(C2=Nc3c(C(C)(C)C)nn(CCO)c3C(=O)NC2)cc1-c1cnn(C)c1	59	8.17	6.96	
COc1ccc(C2=Nc3c(C(C)(C)C)nn(CCO)c3C(=O)NC2)cc1-c1cnc(N(C)C)cc1C	74	8.89	6.27	
COc1ncc(-c2cc(C3=Nc4c(C(C)(C)C)nn(CCO)c4C(=O)NC3)ccc2OC)c(OC)n1	36	8.03	6.86	
COc1ccc(C2=Nc3c(C(C)(C)C)nn(CCO)c3C(=O)NC2)cc1-c1cnc(N2CCCC2)nc1	33	8.92	6.39	
COc1ccc(C2=Nc3c(C(C)(C)C)nn(CCO)c3C(=O)NC2)cc1-c1cnc(N2CCOCC2)nc1	39	8.85	6.58	
COc1ccc(-c2cc(C3=Nc4c(C(C)(C)C)nn(CCO)c4C(=O)NC3)ccc2OC)c(OC)n1	57	8.74	6.38	
COc1ccc(C2=Nc3c(C(C)(C)C)nn(CCO)c3C(=O)NC2)cc1-c1cnc(N(C)C)nc1	36	8.60	6.16	
COc1ccc(C2=Nc3c(C(C)(C)C)nn(CCO)c3C(=O)NC2)cc1-c1cnc(N2CCCCC2)nc1	18	8.60	6.45	
COc1ncc(-c2cc(C3=Nc4c(C(C)(C)C)nn(CCO)c4C(=O)NC3)ccc2OC)cn1	34		6.25	fraction unbound [10]: 0.009; concentration [11]: 475 nM; fraction unbound [12]: 0.032; concentration at 1 h [13]: 2500 nM; bioavailability [4]: 78%; Tmax [5]: 180 min; AUC [6]: 4530 ng·h/mL; Vd [7]: 3.02 L/kg; clearance [8]: 27 mL/min/kg; half-life [9]: 90 min; half-life [14]: > 60 min; inhibition in vivo at 10 mg/kg [15]: 79%; inhibition in vivo at 10 mg/kg [16]: 44%
COc1ccc(C2=Nc3c(C(C)(C)C)nn(CCCO)c3C(=O)NC2)cc1-c1ccccc1SC	51	6.30	4.00	
COc1ccc(C2=Nc3c(C(C)(C)C)nn(CCCO)c3C(=O)NC2)cc1-c1ccc(F)cc1F	120	6.32	4.00	
COc1ccc(C2=Nc3c(C(C)(C)C)nn(CCCO)c3C(=O)NC2)cc1-c1ccccc1F	48	6.23	5.09	
COc1ccccc1-c1cc(C2=Nc3c(C(C)(C)C)nn(CCCO)c3C(=O)NC2)ccc1OC	82	6.81	5.68	
COc1ccc(OC)c(-c2cc(C3=Nc4c(C(C)(C)C)nn(CCCO)c4C(=O)NC3)ccc2OC)c1	61	7.34	5.09	
COc1ccc(-c2cc(C3=Nc4c(C(C)(C)C)nn(CCCO)c4C(=O)NC3)ccc2OC)c(OC)c1	120	7.85	4.00	
COc1ccc(C2=Nc3c(C(C)(C)C)nn(CCCO)c3C(=O)NC2)cc1-c1ccc(C(=O)O)cc1	120	7.40	4.57	
COc1ccc(-c2cc(C3=Nc4c(C(C)(C)C)nn(CCCO)c4C(=O)NC3)ccc2OC)cn1	120	7.15	5.21	
COc1ccc(C2=Nc3c(C(C)(C)C)nn(CCCO)c3C(=O)NC2)cc1-c1cnn(C)c1	120	7.44	5.17	bioavailability [4]: 31%; Tmax [5]: 30 min; AUC [6]: 1160 ng·h/mL; Vd [7]: 2 L/kg; clearance [8]: 43 mL/min/kg; half-life [9]: 43.8 min
COc1ccc(C2=Nc3c(C(C)(C)C)nn(CCCO)c3C(=O)NC2)cc1-c1cnc(N(C)C)cc1C	42	7.74	5.25	
COc1ncc(-c2cc(C3=Nc4c(C(C)(C)C)nn(CCCO)c4C(=O)NC3)ccc2OC)c(OC)n1	120	8.15	5.72	
CS(=O)(=O)c1ccc(C2=C(c3ccccc3)C(=O)OC2)cc1 [ROFECOXIB]				inhibition in vivo at 10 mg/kg [17]: 79%; inhibition in vivo at 10 mg/kg [18]: 100%
